CHO parental Ca: counter-screen for OX1R antagonists: effect in parental CHO cells | parental CHO-K1, ATP-induced calcium, Fluo-8 fluorescence | inhibition, % at 5.6 µM | hit rate 0.63% among 330,000 | AID 463079;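 active = inhibition above that plate's mean sample inhibition plus 3 SD, cut at about 26% in these data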;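 also: 0% = ATP-challenged DMSO wells and 100% = DMSO wells without ATP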
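Measured by: calcium-sensitive Fluo-8 fluorescence / Test system: CHO parental line / Controls: ATP-challenged DMSO wells low, unchallenged DMSO wells high / Measure: % inhibition / Compound: single nominal dose of 5.6 µM per compound / Replicates: single well per compound, no replicates / Reagent: ATP as calcium-mobilizing challenge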
GPR7 antagonist: blocks human GPR7 receptor signaling. GPR7-expressing cells, fluorescence antagonist assay. inhibition, % at 4.4 µM. hit rate 1.1% among 290,000. P48145. AID 1861; in the data active = inhibition above about 16%, passing the limit was not always enough;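 also: cells stimulated with the agonist NPW; 0% = agonist with vehicle and 100% = vehicle without agonist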
GalR3 antagonist: human GalR3 antagonism. O60755. HEK293 GalR3-CNG cAMP membrane potential fluorescence; galR3 body fused to GalR1 C-terminus. inhibition, % at 3 µM. hit rate 0.44% among 360,000;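 active = inhibition above the screen-wide average plus 3 SD, cut at about 13% in these data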;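 also: forskolin and galanin both at EC90 stimulate the cells; cAMP rise reported by CNG channel membrane potential dye signal; 0% = forskolin plus galanin with DMSO and 100% = forskolin alone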
OX1R antag-1: human HCRTR1 antagonism | hit rate 0.43% among 330,000 | AID 434989 | inhibition, % at 5 µM | CHO/OX1R cells, Fluo-8 calcium fluorescence, orexin A | O43613;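 active = inhibition above its plate's threshold, mean inhibition of all tested compounds on the plate plus 3 SD, cut at about 37% in these data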;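 also: 0% = orexin A challenge wells and 100% = SB-334867-A antagonist wells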
Target sequence (O43613 whole entry, looked up): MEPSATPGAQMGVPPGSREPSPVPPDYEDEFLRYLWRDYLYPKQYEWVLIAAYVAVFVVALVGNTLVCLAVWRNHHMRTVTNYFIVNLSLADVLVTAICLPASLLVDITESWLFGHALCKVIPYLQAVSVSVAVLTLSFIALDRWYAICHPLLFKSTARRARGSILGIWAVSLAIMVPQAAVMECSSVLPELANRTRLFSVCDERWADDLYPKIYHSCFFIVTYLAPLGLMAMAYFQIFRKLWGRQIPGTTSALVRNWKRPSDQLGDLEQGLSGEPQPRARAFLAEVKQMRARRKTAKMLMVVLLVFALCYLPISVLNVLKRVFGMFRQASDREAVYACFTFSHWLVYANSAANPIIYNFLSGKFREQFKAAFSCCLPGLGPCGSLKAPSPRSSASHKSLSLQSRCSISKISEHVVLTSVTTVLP
OX1R antag-2: antagonists of human orexin 1 receptor (OX1R) | AID 485270 | OX1R-expressing cells, FRET antagonist read-out | hit rate 1.8% among 330,000 | inhibition, % at 6.6 µM; in the data active = inhibition mostly above about 38%, no sharp cut-off; inactive = mostly below about 40%;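 also: 0% = agonist challenge alone and 100% = reference antagonist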
Active calls of the source: *. The list is not random: actives were taken first. Their share in the collection is about 3.1%.

How did O=[N+]([O-])c1ccc2c(c1)CO[C@@]21O[C@H](CCO)C[C@H](O)[C@H]1O do in these assays?
GalR3 antagonist: -0.2

What do the screens show for `CN(C)c1ccc(-c2nc3ccccc3c(=O)[nH]2)cc1`?
CHO parental Ca: -4.5; GPR7 antagonist: -11.9; GalR3 antagonist: -3.8; OX1R antag-1: 17.1; OX1R antag-2: 57.4*

Results for CCN(CC)S(=O)(=O)c1cc(C(=O)n2cccn2)c(Cl)cc1Cl ?
CHO parental Ca: -1.6; GPR7 antagonist: 18.9*; GalR3 antagonist: 2.8; OX1R antag-1: 1.4; OX1R antag-2: 11.6

Results for CCc1nnc2n1N=C(c1ccc(OC)cc1)CS2 ?
CHO parental Ca: -20.9; GPR7 antagonist: -1.6; GalR3 antagonist: -4.6; OX1R antag-1: -12.2; OX1R antag-2: 12.2

What do the screens show for `CNCc1c(OCc2ccccc2)ccc2ccccc12`?
CHO parental Ca: -19.8; GPR7 antagonist: 14.2; GalR3 antagonist: -17.3; OX1R antag-1: -24.5; OX1R antag-2: 12.4

Results for O=C(N/N=C/c1ccc([N+](=O)[O-])cc1)c1cccnc1 ?
CHO parental Ca: 1.6; GPR7 antagonist: 2.7; GalR3 antagonist: -5.4; OX1R antag-1: -17.9; OX1R antag-2: 72.2*

Results for CC(C)(C)OC(=O)NCCCCCNC(=O)c1[nH]cnc1C(=O)N[C@@H](Cc1ccccc1)C(=O)OCc1ccccc1 ?
CHO parental Ca: 47.3*; GPR7 antagonist: -23.3; GalR3 antagonist: -5.5; OX1R antag-1: 73.3*; OX1R antag-2: 8.0

Results for CCOc1cc(N2CCOCC2)c(OCC)cc1NC(=O)c1ccccc1N1CCCC1=O ?
GalR3 antagonist: -5.1

What do the screens show for `COc1ccc(C(=O)N2CCN(c3ccc(C)c(C)c3)CC2)cc1OC`?
CHO parental Ca: -17.4; GPR7 antagonist: 20.3*; GalR3 antagonist: -0.4; OX1R antag-1: -23.4; OX1R antag-2: 14.3

How did COc1ccc(OCC(=O)Nc2ccc(N3CCN(C(=O)c4ccccc4)CC3)c(Cl)c2)cc1 do in these assays?
CHO parental Ca: 43.4*; GPR7 antagonist: 21.1; GalR3 antagonist: -0.9; OX1R antag-1: 18.0; OX1R antag-2: 22.7

How did COc1ccccc1OCC(O)Cn1c(=N)n(CCN2CCCCC2)c2ccccc21 (stereo not drawn) do in these assays?
CHO parental Ca: -11.8; GPR7 antagonist: 24.8*; GalR3 antagonist: -8.9; OX1R antag-1: -9.4; OX1R antag-2: 13.5

How did O=C(NCc1cccnc1)/C(=C\c1ccc(-c2cccc(Cl)c2)o1)S(=O)(=O)c1ccccc1 do in these assays?
CHO parental Ca: -11.8; GPR7 antagonist: 20.0*; GalR3 antagonist: -6.1; OX1R antag-1: -14.8; OX1R antag-2: 16.1

How did O=[N+]([O-])c1cc(Br)c(O)c(/C=N/Nc2nnnn2-c2cccc3ccccc23)c1 do in these assays?
CHO parental Ca: -18.3; GPR7 antagonist: 8.1; GalR3 antagonist: -3.6; OX1R antag-1: -10.1; OX1R antag-2: 44.9*

Results for Cc1cn([C@H]2C[C@H](O)[C@@H](/C=C/C(=O)NCCc3ccc(S(N)(=O)=O)cc3)O2)c(=O)[nH]c1=O ?
GalR3 antagonist: -6.8

What do the screens show for `C=CCN1C(=O)C(CC(=O)O)S/C1=N/N=C/c1ccc(N(CC)CC)cc1` (stereo not drawn)?
CHO parental Ca: -16.8; GalR3 antagonist: -4.1; OX1R antag-1: -2.8; OX1R antag-2: 14.3

How did COc1ccc(-c2cc(N)n(S(=O)(=O)Cc3ccccc3)n2)c(OC)c1 do in these assays?
CHO parental Ca: -19.1; GPR7 antagonist: 3.2; GalR3 antagonist: 0.1; OX1R antag-1: -0.4; OX1R antag-2: 60.7*

What do the screens show for `O=C(Nc1ccncc1)c1ccc2c(c1)S(=O)(=O)c1ccccc1C2=O`?
CHO parental Ca: 0.3; GPR7 antagonist: -10.2; GalR3 antagonist: -4.2; OX1R antag-1: -10.5; OX1R antag-2: 75.1*

What do the screens show for `c1ccc(COc2ccccc2CNC23CC4CC(CC(C4)C2)C3)cc1`?
CHO parental Ca: -9.4; GPR7 antagonist: 35.8*; GalR3 antagonist: -15.4; OX1R antag-1: -21.4; OX1R antag-2: 15.0

How did COc1ccc(C(=O)NC(CCSC)C(=O)NC2CC2)cc1 (stereo not drawn) do in these assays?
CHO parental Ca: -12.8; GalR3 antagonist: -4.5; OX1R antag-1: 0.2; OX1R antag-2: 2.4

What do the screens show for `Cc1c(C(=O)NCc2ccc3c(c2)OCO3)oc2ccc(Br)cc12`?
CHO parental Ca: -12.3; GPR7 antagonist: 1.1; GalR3 antagonist: -4.5; OX1R antag-1: -14.6; OX1R antag-2: 14.1

What do the screens show for `O=C(N/N=C/c1ccc([N+](=O)[O-])o1)c1ccncc1`?
CHO parental Ca: -16.3; GPR7 antagonist: 0.3; GalR3 antagonist: -1.6; OX1R antag-1: 9.2; OX1R antag-2: 54.5*

What do the screens show for `COc1cc(CNc2ccc3[nH]c(=O)[nH]c3c2)ccc1OCC(=O)NC(C)(C)C`?
CHO parental Ca: 98.8*; GPR7 antagonist: -7.3; GalR3 antagonist: -2.4; OX1R antag-1: -14.7; OX1R antag-2: 27.9

What do the screens show for `COc1ccc(/C=N/NC(=O)c2cc(-c3cccn3C)n[nH]2)cc1OC`?
CHO parental Ca: -5.7; GPR7 antagonist: -2.1; GalR3 antagonist: 3.0; OX1R antag-1: -10.2; OX1R antag-2: 24.2

How did O=C(NC1CCCCC1)C1CCCN1S(=O)(=O)c1cccc2nsnc12 (stereo not drawn) do in these assays?
CHO parental Ca: -0.5; GPR7 antagonist: -8.0; GalR3 antagonist: -3.4; OX1R antag-1: -2.7; OX1R antag-2: 60.5*

Results for CC(Oc1ccc(Cl)cc1)C(=O)/C=C/N(C)C (stereo not drawn) ?
CHO parental Ca: -5.5; GPR7 antagonist: -6.3; GalR3 antagonist: -4.7; OX1R antag-1: -14.8; OX1R antag-2: 0.5

Results for CCc1c(Cc2cccc(F)c2)ncn1CCc1ccccc1OC ?
GalR3 antagonist: -7.2

Results for CC(Oc1ccc(Cl)cc1)C(=O)Nc1cccc(S(=O)(=O)N2CCCC2)c1 (stereo not drawn) ?
GalR3 antagonist: -6.6

How did COc1ccc2ccccc2c1/C=N/NC(=O)c1cccc(C)c1 do in these assays?
CHO parental Ca: -6.1; GalR3 antagonist: -2.7; OX1R antag-1: -13.8; OX1R antag-2: 22.4

How did COc1ccc(Cl)cc1C(=O)CSc1nnnn1C1CCCCC1 do in these assays?
CHO parental Ca: 52.4*; GPR7 antagonist: -2.7; GalR3 antagonist: -3.5; OX1R antag-1: 27.5; OX1R antag-2: 52.5*

What do the screens show for `Cc1cc(C)c2c(N)c(C(=O)N/N=C/c3ccccc3)sc2n1`?
CHO parental Ca: -18.3; GPR7 antagonist: -3.2; GalR3 antagonist: -2.1; OX1R antag-1: -23.9; OX1R antag-2: 42.9*

What do the screens show for `c1ccc(CCNc2ncnc3scc(C4COc5ccccc5O4)c23)cc1` (stereo not drawn)?
CHO parental Ca: 51.0*; GPR7 antagonist: -17.0; GalR3 antagonist: -4.4; OX1R antag-1: 16.9; OX1R antag-2: 16.9

What do the screens show for `Cc1ccc(S(=O)(=O)CCC(=O)OCc2nnc(-c3ccc([N+](=O)[O-])cc3)o2)cc1`?
GalR3 antagonist: -2.4
